Results of several laboratories.
Lines come from different studies, so protocols differ.
Cell line: MDA-MB-231
Read-out: cell growth or viability

SMILES | technique | tested at | time | measurement | value
CCOc1c(OC)cc(CN2CCc3cc(O)c(OC)cc3C2)cc1OC | WST-1 | – | 96 h | GI50 | 0.3 µM
Cc1ccc2nc(-c3ccc(F)cc3)[nH]c2c1 | MTT | – | 48 h | IC50 | > 100 µM
CCc1cc(CN2CCc3cc(O)c(OC)cc3C2)cc(CC)c1CC | WST-1 | – | 96 h | GI50 | 26 µM
COc1cccc2c1C(=O)c1c(O)c3c(c(O)c1C2=O)C[C@@](O)(C(=O)CO)C[C@@H]3O[C@H]1C[C@H](N)[C@H](O)[C@H](C)O1 | MTT | – | 48 h | IC90 | > 20 µM
c1ccc2[nH]c(-c3ccc4c(c3)OCO4)nc2c1 | MTT | – | 48 h | IC50 | > 100 µM
COc1cc2c(cc1OS(N)(=O)=O)CCN(Cc1cccc(OC)c1OC)C2 | WST-1 | – | 96 h | GI50 | 0.888 µM
Cc1ccc2nc(-c3cc(Br)ccc3O)[nH]c2c1 | MTT | – | 48 h | IC50 | 6.69 µM
COc1cc2c(cc1OS(N)(=O)=O)CCN(Cc1cccc(OC(F)(F)F)c1)C2 | WST-1 | – | 96 h | GI50 | 2.29 µM
N#CC(C(=O)Nc1cccc(C(F)(F)F)c1)=C1Sc2nc3ccc(S(=O)(=O)N4CCCC4)cc3nc2S1 | MTT | 100 µM | 24 h | viability | 12.9%
COc1cc2c(cc1OS(N)(=O)=O)CCN(Cc1cccc(NC(C)=O)c1)C2 | WST-1 | – | 96 h | GI50 | > 100 µM
Cc1ccc2nc(-c3ccc([N+](=O)[O-])cc3)n(Cc3ccc(Cl)cc3)c2c1 | MTT | – | – | IC50 | 9.02 µM
O=C1CCCCC1=C1Sc2nc3ccc(S(=O)(=O)N4CCCC4)cc3nc2S1 | MTT | 3.125 µM | 24 h | viability | 69.8%
COc1cccc(-c2nc3ccc(C)cc3[nH]2)c1 | MTT | – | 48 h | IC50 | 15.6 µM
CCOc1cccc(CN2CCc3cc(OS(N)(=O)=O)c(OC)cc3C2)c1 | WST-1 | – | 96 h | GI50 | 0.65 µM
CCOc1cc(CN2CCc3cc(OS(N)(=O)=O)c(OC)cc3C2)cc(OCC)c1OCC | WST-1 | – | 96 h | GI50 | 4.4 µM
CCOc1ccc(-c2nc3ccc(C)cc3[nH]2)cc1 | MTT | – | 48 h | IC50 | 13.2 µM
COc1ccc(/C=C\c2cc(OC)c(OC)c(OC)c2)cc1O | imaging | – | 72 h | CC50 | 0.0037 µM
O=[N+]([O-])c1ccc(-c2nc3ccccc3[nH]2)cc1 | MTT | – | 48 h | IC50 | 26.9 µM
COc1cc2c(cc1O)CCN(Cc1cccc(NC(C)=O)c1)C2 | WST-1 | – | 96 h | GI50 | > 100 µM
C[C@]12CC[C@@H]3c4ccc(O)cc4CC[C@H]3[C@@H]1CC[C@@H]2O | ATP luminescence | – | 72 h | EC90 | 40.1 µM
CCOC(=O)C(C(C)=O)=C1Sc2nc3ccc(S(=O)(=O)N4CCCC4)cc3nc2S1 | MTT | 50 µM | 24 h | viability | 8.1%
COc1cc2c(cc1OS(N)(=O)=O)CCN(Cc1cccc(OS(N)(=O)=O)c1)C2 | WST-1 | – | 96 h | GI50 | 34.9 µM
Clc1ccc(-c2nc3ccccc3[nH]2)c(Cl)c1 | MTT | – | 48 h | IC50 | 52.2 µM
COc1cc(OC)c(CN2CCc3cc(OS(N)(=O)=O)c(OC)cc3C2)c(OC)c1 | WST-1 | – | 96 h | GI50 | > 100 µM
CC(=O)O[C@H]1C(=O)[C@@]2(C)[C@H]([C@H](OC(=O)c3ccccc3)[C@]3(O)C[C@H](OC(=O)[C@H](O)[C@@H](NC(=O)c4ccccc4)c4ccccc4)C(C)=C1C3(C)C)[C@]1(OC(C)=O)CO[C@@H]1C[C@@H]2O | WST-1 | – | 96 h | GI50 | 0.002 µM
CCCCCCCC(=O)NCC(=O)OC | MTT | 10 µM | 48 h | inhibition | 10%
COc1cccc2c1C(=O)c1c(O)c3c(c(O)c1C2=O)C[C@@](O)(C(=O)CO)C[C@@H]3O[C@H]1C[C@H](N)[C@H](O)[C@H](C)O1 | MTT | 100 µM | 24 h | viability | 4.1%
COc1cc2c(cc1O)CCN(Cc1cccc([N+](=O)[O-])c1)C2 | WST-1 | – | 96 h | GI50 | > 100 µM
C[C@]12CCCN1CC1=NNC(=O)c3cc(F)cc4[nH]c2c1c34 | ATP luminescence | – | 7 days | EC50 | ~9 µM
